One experiment has as its system Shigella sonnei. The experiment in a line: Antibacterial activity against Shigella sonnei ATCC 11060 at […]. The experiment is classed as functional, organism-based. Put shortly:
(§1)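 Agar-overlay disk diffusion. Strains grown in LB broth 24 h at 37 °C; 0.3 mL broth culture in 2.7 mL LB soft agar (0.7%) poured over LB hard agar (1.5%). 8 mm paper disks loaded with 10 μL of 2 μg/μL sample; ampicillin (5 μg/μL) positive control, solvent negative control. Plates incubated 37 °C, 24 h, then inhibition assessed.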

The next experiment deals with Klebsiella aerogenes. The experiment in a line: Antibacterial activity against Enterobacter aerogenes ATCC 13048 at […]. The experiment is classed as functional, organism-based. The gist of the method:
as §1

The subject of experiment [1] is RAW264.7. The experiment in a line: Antiinflammatory activity in mouse RAW264.7 cells assessed as reduction of LPS-induced iNOS protein level at 10 uM by immunoblot analysis relative to control. The experiment is classed as functional. On the set-up: scale not given: the % may be the effect or the level left. Put shortly:
(§2)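 Murine RAW 264.7 macrophages stimulated with E. coli LPS (0.01 μg/mL) for 16 h with or without sample (10 μM). Lysates from cells washed in ice-cold PBS; equal protein run on SDS-PAGE, transferred to PVDF, probed with anti-iNOS or anti-COX-2 (1:1000, 180 min); β-actin blotted. Band intensity expressed relative to LPS-alone group (100%); mean ± SEM, n = 5.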

The test system of the next experiment is Serratia marcescens. The experiment in a line: Antibacterial activity against Serratia marcescens ATCC 25419 at […]. The experiment is classed as functional, organism-based. The gist of the method:
as §1

In experiment [2] the test system is Salmonella enterica subsp. enterica. The experiment in a line: Antibacterial activity against Salmonella enteritidis ATCC 13076 at […]. The experiment is classed as functional, organism-based. The conditions noted are these: Salmonella enterica subsp. enterica serovar Enteritidis. Put shortly:
as §1

Experiment [3] concerns RAW264.7. The experiment in a line: Antiinflammatory activity in mouse RAW264.7 cells assessed as reduction of LPS-induced COX2 protein level at 10 uM by immunoblot analysis relative to control. Format: functional. On the set-up: scale not given: the % may be the effect or the level left. The gist of the method:
as §2
In general terms: Immunoblotting shows a protein as a band on a membrane.

Calls of active or inactive are those of the source. The calls are words filed in the database; no cut-off is given here.

In the case of `CCCCCCCCCCCCCC[C@@H](O)C(=O)N[C@@H](CO[C@@H]1O[C@H](CO)[C@@H](O)[C@H](O)[C@H]1O)[C@H](O)/C=C/CC/C=C(\C)CCCCCCCCC`, the outcome (in the experiment with Shigella sonnei; with Klebsiella aerogenes; with Serratia marcescens; in experiment [2]) was inactive. Also, the values for the Activity with RAW264.7 [1] and with RAW264.7 [3] were 20.3% and 64.3%, respectively.

`CCCCCCCCCCCCC/C=C/[C@@H](O)[C@H](CO)NC(C)=O`: the outcome (in the experiment on Shigella sonnei; in the experiment on Klebsiella aerogenes; with Serratia marcescens; in experiment [2]) was inactive. The Activity turned out to be 46.9% in the experiment with RAW264.7 [1] and 77.2% in the experiment on RAW264.7 [3].

In the case of `CCCCCCC/C=C/C(C)=C/CC/C=C/[C@@H](O)[C@H](CO[C@H]1O[C@H](CO)[C@@H](O)[C@H](O)[C@H]1O)NC(=O)[C@H](O)/C=C/CCCCCCCCCCCCCC` [SARCOEHRENOSIDE A], the outcome (in the experiment with Shigella sonnei; with Klebsiella aerogenes; in the experiment with Serratia marcescens; in experiment [2]; in the experiment with RAW264.7 [3]) was inactive. Further, the Activity in the experiment on RAW264.7 [1] is given as 47.3%.

On to `CCCCCCCCCCCCCCCCCCCC[C@@H](O)C(=O)N[C@@H](CO[C@@H]1O[C@H](CO)[C@@H](O)[C@H](O)[C@H]1O)[C@H](O)/C=C/CC/C=C(\C)CCCCCCCCC`, for which the result (in the experiment on Shigella sonnei; in the experiment with Klebsiella aerogenes; in the experiment with Serratia marcescens; in experiment [2]) was inactive.

As to `CCCCCCCCCCCCCCCCCC[C@@H](O)C(=O)N[C@@H](CO[C@@H]1O[C@H](CO)[C@@H](O)[C@H](O)[C@H]1O)[C@H](O)/C=C/CC/C=C(\C)CCCCCCCCC`, the result (in the experiment with Shigella sonnei; in the experiment on Klebsiella aerogenes; with Serratia marcescens; in experiment [2]; in the experiment with RAW264.7 [3]) was inactive. Further, the Activity in the experiment on RAW264.7 [1] is 25.8%.

As to `O=C(/C=C/c1ccc(O)c(O)c1)OCCc1ccccc1` [CAFFEIC ACID PHENETHYL ESTER], the Activity was 1.5% in the experiment on RAW264.7 [1] and 70.2% in the experiment with RAW264.7 [3].

Consider `CCCCCCCCCCCCCCCCCCC[C@@H](O)C(=O)N[C@@H](CO[C@@H]1O[C@H](CO)[C@@H](O)[C@H](O)[C@H]1O)[C@H](O)/C=C/CC/C=C(\C)CCCCCCCCC` [SARCOEHRENOSIDE B], for which the outcome (in the experiment on Shigella sonnei; with Klebsiella aerogenes; with Serratia marcescens; in experiment [2]; in the experiment on RAW264.7 [3]) was inactive. Also, the Activity in the experiment on RAW264.7 [1] was 46.5%.

The record behind these values is ChEMBL document CHEMBL1151968, “Ceramide and cerebrosides from the octocoral Sarcophyton ehrenbergi” (2009).
